Legend:
Kidney [1] = test: Biodistribution in NMRI mouse kidneys at 3.7 MBq/mL after 2 mins by gamma counter; format: ADME, organism-based; conditions: in vivo
Summary of the method: (§1)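 Male NMRI mice (30–40 g), anaesthetised by ip Hypnorm (0.1 ml), given 0.1 ml diluted tracer via tail vein (ethanol ≤10%, THF ≤0.02%). Killed by decapitation at 2 or 60 min pi, n = 4 per time point. Blood and organs dissected and weighed, radioactivity gamma-counted with background correction. Reported as % ID or % ID/g; total blood activity assumes blood mass 7% of body mass.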

Intestine = test: Biodistribution in NMRI mouse intestine at 3.7 MBq/mL after 2 mins by gamma counter; format: ADME, organism-based; conditions: in vivo; summary of the method: as §1
Cerebellum [2] = test: Biodistribution in NMRI mouse cerebellum assessed per gram of tissue at 3.7 MBq/mL after 60 mins by gamma counter; format: ADME, organism-based; conditions: in vivo, 1 h; summary of the method: as §1
[3] = Biodistribution in NMRI mouse cerebrum at 3.7 MBq/mL after 2 mins by gamma counter; format: ADME, organism-based; conditions: in vivo; summary of the method: as §1
Cerebellum [4] = test: Biodistribution in NMRI mouse cerebellum at 3.7 MBq/mL after 60 mins by gamma counter; format: ADME, organism-based; conditions: in vivo, 1 h; summary of the method: as §1
[5] = Biodistribution in NMRI mouse urine at 3.7 MBq/mL after 60 mins by gamma counter; format: ADME, organism-based; conditions: in vivo, 1 h; summary of the method: as §1
Kidney [6] = test: Biodistribution in NMRI mouse kidneys assessed per gram of tissue at 3.7 MBq/mL after 2 mins by gamma counter; format: ADME, organism-based; conditions: in vivo; summary of the method: as §1
Blood [7] = test: Biodistribution in NMRI mouse blood assessed per gram of tissue at 3.7 MBq/mL after 2 mins by gamma counter; format: ADME, organism-based; conditions: in vivo; summary of the method: as §1
[8] = Biodistribution in NMRI mouse liver/gallbladder at 3.7 MBq/mL after 2 mins by gamma counter; format: ADME, organism-based; conditions: in vivo; summary of the method: as §1
Cerebellum [9] = test: Biodistribution in NMRI mouse cerebellum assessed per gram of tissue at 3.7 MBq/mL after 2 mins by gamma counter; format: ADME, organism-based; conditions: in vivo; summary of the method: as §1
Lung [10] = test: Biodistribution in NMRI mouse lungs assessed per gram of tissue at 3.7 MBq/mL after 60 mins by gamma counter; format: ADME, organism-based; conditions: in vivo, 1 h; summary of the method: as §1
[11] = Biodistribution in NMRI mouse cerebrum assessed per gram of tissue at 3.7 MBq/mL after 60 mins by gamma counter; format: ADME, organism-based; conditions: in vivo, 1 h; summary of the method: as §1
[12] = Biodistribution in NMRI mouse cerebrum at 3.7 MBq/mL after 60 mins by gamma counter; format: ADME, organism-based; conditions: in vivo, 1 h; summary of the method: as §1
Blood [13] = test: Biodistribution in NMRI mouse blood assessed per gram of tissue at 3.7 MBq/mL after 60 mins by gamma counter; format: ADME, organism-based; conditions: in vivo, 1 h; summary of the method: as §1
Liver [14] = test: Biodistribution in NMRI mouse liver assessed per gram of tissue at 3.7 MBq/mL after 2 mins by gamma counter; format: ADME, organism-based; conditions: in vivo; summary of the method: as §1
Liver [15] = test: Biodistribution in NMRI mouse liver assessed per gram of tissue at 3.7 MBq/mL after 60 mins by gamma counter; format: ADME, organism-based; conditions: in vivo, 1 h; summary of the method: as §1
[16] = Partition coefficient, log P at pH 7.4; format: physicochemical; conditions: octanol/water
[17] = Biodistribution in NMRI mouse liver/gallbladder at 3.7 MBq/mL after 60 mins by gamma counter; format: ADME, organism-based; conditions: in vivo, 1 h; summary of the method: as §1
Lung [18] = test: Biodistribution in NMRI mouse lungs at 3.7 MBq/mL after 2 mins by gamma counter; format: ADME, organism-based; conditions: in vivo; summary of the method: as §1
Blood [19] = test: Biodistribution in NMRI mouse blood at 3.7 MBq/mL after 2 mins by gamma counter; format: ADME, organism-based; conditions: in vivo; summary of the method: as §1
Lung [20] = test: Biodistribution in NMRI mouse lungs at 3.7 MBq/mL after 60 mins by gamma counter; format: ADME, organism-based; conditions: in vivo, 1 h; summary of the method: as §1
Lung [21] = test: Biodistribution in NMRI mouse lungs assessed per gram of tissue at 3.7 MBq/mL after 2 mins by gamma counter; format: ADME, organism-based; conditions: in vivo; summary of the method: as §1
[22] = Biodistribution in NMRI mouse urine at 3.7 MBq/mL after 2 mins by gamma counter; format: ADME, organism-based; conditions: in vivo; summary of the method: as §1
[23] = Biodistribution in NMRI mouse cerebrum assessed per gram of tissue at 3.7 MBq/mL after 2 mins by gamma counter; format: ADME, organism-based; conditions: in vivo; summary of the method: as §1
Liver [24] = test: Biodistribution in NMRI mouse liver at 3.7 MBq/mL after 2 mins by gamma counter; format: ADME, organism-based; conditions: in vivo; summary of the method: as §1
Kidney [25] = test: Biodistribution in NMRI mouse kidneys at 3.7 MBq/mL after 60 mins by gamma counter; format: ADME, organism-based; conditions: in vivo, 1 h; summary of the method: as §1
Liver [26] = test: Biodistribution in NMRI mouse liver at 3.7 MBq/mL after 60 mins by gamma counter; format: ADME, organism-based; conditions: in vivo, 1 h; summary of the method: as §1
Cerebellum [27] = test: Biodistribution in NMRI mouse cerebellum at 3.7 MBq/mL after 2 mins by gamma counter; format: ADME, organism-based; conditions: in vivo; summary of the method: as §1
Blood [28] = test: Biodistribution in NMRI mouse blood at 3.7 MBq/mL after 60 mins by gamma counter; format: ADME, organism-based; conditions: in vivo, 1 h; summary of the method: as §1
Kidney [29] = test: Biodistribution in NMRI mouse kidneys assessed per gram of tissue at 3.7 MBq/mL after 60 mins by gamma counter; format: ADME, organism-based; conditions: in vivo, 1 h; summary of the method: as §1

Activity (Kidney [1]): 11.4 %ID
Activity (Intestine): 8.5 %ID
Activity (Cerebellum [2]): 0.21 % ID/g
Activity [3]: 1.03 %ID
Activity (Cerebellum [4]): 0.02 %ID
Activity [5]: 15.5 %ID
Activity (Kidney [6]): 17.9 % ID/g
Activity (Blood [7]): 2.9 % ID/g
Activity [8]: 30.3 %ID
Activity (Cerebellum [9]): 3.35 % ID/g
Activity (Lung [10]): 1.5 % ID/g
Activity [11]: 0.21 % ID/g
Activity [12]: 0.07 %ID
Activity (Blood [13]): 0.6 % ID/g
Activity (Liver [14]): 10.2 % ID/g
Activity (Liver [15]): 5.3 % ID/g
logD [16]: 2.86
Activity [17]: 49.4 %ID
Activity (Lung [18]): 3.9 %ID
Activity (Blood [19]): 7.8 %ID
Activity (Lung [20]): 0.4 %ID
Activity (Lung [21]): 13.8 % ID/g
Activity [22]: 0.6 %ID
Activity [23]: 3.2 % ID/g
Activity (Liver [24]): 21.8 %ID
Activity (Kidney [25]): 5.9 %ID
Activity (Liver [26]): 11.7 %ID
Activity (Cerebellum [27]): 0.33 %ID
Activity (Blood [28]): 1.8 %ID
Activity (Kidney [29]): 8.2 % ID/g
SMILES: [18F]c1ccc(-c2nc3ccccc3s2)cc1

From ChEMBL document CHEMBL1143387, “Synthesis of 18F-labelled 2-(4'-fluorophenyl)-1,3-benzothiazole and evaluation as amyloid imaging agent in comparison with [11C]PIB” (Bioorg Med Chem Lett, 2009)
